# Measured values from ChEMBL document CHEMBL1949668, “Synthesis of new α aminophosphonate system bearing Indazole moiety and their biological activity” (2012).
# Tests used:
# [1] = system: Staphylococcus aureus; assay: Antibacterial activity Staphylococcus aureus at 40 ug/disc after 24 hrs by agar disc diffusion method; format: functional; details: read-out: IZ
# How it was run: (§1)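 Agar disc diffusion. Strains were grown in Mueller Hinton broth for 18–24 h at 37 °C. The bacterial suspension was spread on Mueller Hinton agar, and dried loaded discs were placed on it once the plates were dry. Gentamycin and […] reference discs carried 40 mcg/disc from 1 mg/ml solutions. Plates were incubated 24 h at 37 °C, and clear inhibition zones were measured in mm.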
# [2] = system: Salmonella typhimurium; assay: Antibacterial activity Salmonella Typhimurium at 40 ug/disc after 24 hrs by agar disc diffusion method; format: functional, Salmonella enterica subsp. enterica serovar Typhimurium; details: for zone of inhibition at 40 µg/disc: Salmonella enterica, read-out: IZ; how it was run: as §1
# [3] = system: Pseudomonas aeruginosa; assay: Antibacterial activity Pseudomonas aeruginosa at 40 ug/disc after 24 hrs by agar disc diffusion method; format: functional; details: read-out: IZ; how it was run: as §1
# [4] = system: Klebsiella pneumoniae; assay: Antibacterial activity Klebsiella pneumoniae at 40 ug/disc after 24 hrs by agar disc diffusion method; format: functional; details: for zone of inhibition at 40 µg/disc: read-out: IZ; how it was run: as §1
# [5] = system: Escherichia coli; assay: Antibacterial activity Escherichia coli at 40 ug/disc after 24 hrs by agar disc diffusion method; format: functional; details: read-out: IZ; how it was run: as §1
# [6] = system: Bacillus subtilis; assay: Antibacterial activity Bacillus subtilis at 40 ug/disc after 24 hrs by agar disc diffusion method; format: functional; details: for zone of inhibition at 40 µg/disc: read-out: IZ; how it was run: as §1
Molecule,zone of inhibition at 40 µg/disc [1],zone of inhibition at 40 µg/disc [2],zone of inhibition at 40 µg/disc [3],zone of inhibition at 40 µg/disc [4],zone of inhibition at 40 µg/disc [5],zone of inhibition at 40 µg/disc [6],inhibition zone (IZ) ([2]; Salmonella enterica subsp. enterica serovar Typhimurium),inhibition zone (IZ) [4],inhibition zone (IZ) [6]
CCOP(=O)(OCC)C(NNC(=O)c1nn(C)c2ccccc12)c1ccccc1 (stereo not drawn),2 mm,2 mm,1 mm,3 mm,0 mm,5 mm,–,–,–
CCOP(=O)(OCC)C(NNC(=O)c1nn(C)c2ccccc12)c1cccc(F)c1 (stereo not drawn),3 mm,4 mm,7 mm,8 mm,5 mm,4 mm,–,–,–
CCOP(=O)(OCC)C(NNC(=O)c1nn(C)c2ccccc12)c1ccc(C(F)(F)F)cc1 (stereo not drawn),5 mm,5 mm,6 mm,7 mm,3 mm,4 mm,–,–,–
NC[C@H]1O[C@H](O[C@H]2[C@H](O)[C@@H](O[C@H]3O[C@H](CO)[C@@H](O)[C@H](N)[C@H]3O)[C@H](N)C[C@@H]2N)[C@H](O)[C@@H](O)[C@@H]1O [KANAMYCIN],9 mm,14 mm,21 mm,18 mm,13 mm,15 mm,–,–,–
GENTAMICIN,–,–,–,–,–,–,11 mm,13 mm,15 mm
CCOP(=O)(OCC)C(NNC(=O)c1nn(C)c2ccccc12)c1ccccc1Br (stereo not drawn),1 mm,3 mm,4 mm,2 mm,1 mm,7 mm,–,–,–
